Published values gathered from unrelated publications.
Protocols differ between the studies behind these lines.
Cell line: MDA-MB-468
Read-out: cell growth or viability

SMILES | test | conditions | IC50 [µM]
COc1cc(/C=C2\SC(=O)NC2=O)ccc1OCc1ccc(Cl)cc1Cl | MTT | 72 h | 64.1
CC1=CC(=C(c2ccc(N)c(C)c2)c2ccc(N)c(C)c2)C=CC1=N | MTT | – | 3.1
COc1cccc2c1C(=O)c1c(O)c3c(c(O)c1C2=O)C[C@@](O)(C(=O)CO)C[C@@H]3O[C@H]1C[C@H](N)[C@H](O)[C@H](C)O1 | resazurin | 72 h | 0.1
COc1ccc(/C=C/C(=O)c2cc(Br)ccc(=O)c2O)cc1 | MTT | 48 h | 6.3
Nc1nc(Nc2ccc(S(N)(=O)=O)cc2)sc1C(=O)c1cccc(F)c1 | MTT | 72 h | 0.85
c1ccc2c(c1)Cc1c(Cc3csc4ccccc34)ccc3cccc-2c13 | MTT | – | 157
O=S(=O)(NN=Cc1cn(CCN2CCOCC2)c2ccccc12)c1ccc(F)cc1 | MTT | 48 h | 15
CC(=O)Nc1nc(C)c(-c2csc(Nc3ccccc3)n2)s1 | MTT | 72 h | 11.1
O=[N+]([O-])c1ccc(S(=O)(=O)NN=Cc2cn(CCN3CCOCC3)c3ccccc23)cc1 | MTT | 48 h | 37.1
CCc1ccc(N2NC(=O)/C(=C/c3ccc(-c4ccc(S(=O)(=O)Nc5nccs5)cc4)o3)C2=O)cc1 | MTT | 48 h | 44
O=S(=O)(NN=Cc1cn(CCN2CCOCC2)c2ccccc12)c1ccc(-c2ccccc2)cc1 | MTT | 48 h | 32
Cc1ccccc1Sc1cc2ccccc2c2ccccc12 | MTT | – | 29
COc1ccc(S(=O)(=O)NN=Cc2cn(CCN3CCOCC3)c3ccccc23)cc1 | MTT | 48 h | 43.3
COc1ccccc1N=Nc1c(O)ccc2ccccc12 | MTT | – | 21
O=S(=O)(NN=Cc1cn(CCN2CCOCC2)c2ccccc12)c1ccc2ccccc2c1 | MTT | 48 h | 53.4
Oc1ccc(N=Nc2ccccc2)c2ccccc12 | MTT | – | 4.9
O=C(CSc1nc2ccc(N=Cc3ccc(Sc4nnnn4-c4ccccc4)o3)cc2s1)N1CCOCC1 | MTT | 48 h | 26.9
COc1cccc2c1C(=O)c1c(O)c3c(c(O)c1C2=O)C[C@@](O)(C(=O)CO)C[C@@H]3O[C@H]1C[C@H](N)[C@H](O)[C@H](C)O1 | MTT | 48 h | 0.08
Cc1c2cccc(Sc3ccccc3)c2c2c3c(cccc13)[S+](c1ccccc1)C2 (centres unmarked) | MTT | – | 0.71
COc1ccc(Br)cc1/C=C/C(=O)c1ccc(NC(C)=O)cc1 | MTT | 72 h | 1.8
